How the values were obtained:
Format in all cases: functional
Meloidogyne incognita [1] = assay: Nematicidal activity against Meloidogyne incognita (root-knot nematode) assessed as cumulative percentage of egg hatching at 25 degC at 2000 umol/L on day 7 (SDW control = 12.63 +/- 3.84%)
Summary of the method: (§1)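 Eggs (500 in 1 mL suspension) held on a 1 cm sieve of 35 μm pore, set in the center well of a 24-well plate. About 2 mL of fatty acid solution (final 100, 1000 or 2000 μmol/L) was added, reaching only the sieve bottom. The fatty acid was dissolved in acetone/Tween-80/DMSO medium and diluted with sterile distilled water. SDW and medium served as controls. One treatment per plate, six replicates, parafilm-sealed, 25 °C. Hatched J2s were counted and the solution renewed on days 3, 7, 14 and 21; values are cumulative % hatch as mean ± SE.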

Meloidogyne incognita [2] = assay: Nematicidal activity against Meloidogyne incognita (root-knot nematode) assessed as cumulative percentage of egg hatching at 25 degC at 100 umol/L on day 14 (SDW control = 35.77 +/- 4.48%); summary of the method: as §1
Meloidogyne incognita [3] = assay: Nematicidal activity against Meloidogyne incognita (root-knot nematode) assessed as cumulative percentage of egg hatching at 25 degC at 2000 umol/L on day 14 (SDW control = 35.77 +/- 4.48%); summary of the method: as §1
Meloidogyne incognita [4] = assay: Nematicidal activity against Meloidogyne incognita (root-knot nematode) assessed as cumulative percentage of egg hatching at 25 degC at 1000 umol/L on day 21 (SDW control = 44.87 +/- 3.93%); summary of the method: as §1
Meloidogyne incognita [5] = assay: Nematicidal activity against second-stage juvenile of Meloidogyne incognita (root-knot nematode) assessed as mortality at 25 degC at 1000 umol/L after 24 hr Rvb = 1.47 to 2.51%)
Meloidogyne incognita [6] = assay: Nematicidal activity against Meloidogyne incognita (root-knot nematode) assessed as cumulative percentage of egg hatching at 25 degC at 1000 umol/L on day 7 (SDW control = 12.63 +/- 3.84%); summary of the method: as §1
Meloidogyne incognita [7] = assay: Nematicidal activity against Meloidogyne incognita (root-knot nematode) assessed as cumulative percentage of egg hatching at 25 degC at 1000 umol/L on day 14 (SDW control = 35.77 +/- 4.48%); summary of the method: as §1
Meloidogyne incognita [8] = assay: Nematicidal activity against second-stage juvenile of Meloidogyne incognita (root-knot nematode) assessed as mortality at 25 degC at 2000 umol/L after 12 hr (reference value: 1.79 to 3.30%)
Meloidogyne incognita [9] = assay: Nematicidal activity against second-stage juvenile of Meloidogyne incognita (root-knot nematode) assessed as mortality at 25 degC at 100 umol/L after 12 hr (reference value: 1.79 to 3.30%)
Meloidogyne incognita [10] = assay: Nematicidal activity against Meloidogyne incognita (root-knot nematode) assessed as cumulative percentage of egg hatching at 25 degC at 2000 umol/L on day 21 (SDW control = 44.87 +/- 3.93%); summary of the method: as §1
Meloidogyne incognita [11] = assay: Nematicidal activity against second-stage juvenile of Meloidogyne incognita (root-knot nematode) assessed as mortality at 25 degC at 1000 umol/L after 12 hr (reference value: 1.79 to 3.30%)
Meloidogyne incognita [12] = assay: Nematicidal activity against second-stage juvenile of Meloidogyne incognita (root-knot nematode) assessed as mortality at 25 degC at 2000 umol/L after 24 hr Rvb = 1.47 to 2.51%)
Meloidogyne incognita [13] = assay: Nematicidal activity against Meloidogyne incognita (root-knot nematode) root-knot nematodes assessed as cumulative percentage of egg hatching at 25 degC at 100 umol/L on day 3 (SDW control = 0.57 +/- 0.37%); summary of the method: as §1
Meloidogyne incognita [14] = assay: Nematicidal activity against Meloidogyne incognita (root-knot nematode) assessed as cumulative percentage of egg hatching at 25 degC at 1000 umol/L on day 3 (SDW control = 0.57 +/- 0.37%); summary of the method: as §1
Meloidogyne incognita [15] = assay: Nematicidal activity against Meloidogyne incognita (root-knot nematode) assessed as cumulative percentage of egg hatching at 25 degC at 2000 umol/L on day 3 (SDW control = 0.57 +/- 0.37%); summary of the method: as §1
Meloidogyne incognita [16] = assay: Nematicidal activity against second-stage juvenile of Meloidogyne incognita (root-knot nematode) assessed as mortality at 25 degC at 100 umol/L after 24 hr (reference value: 1.47 to 2.51%)
Meloidogyne incognita [17] = assay: Nematicidal activity against Meloidogyne incognita (root-knot nematode) assessed as cumulative percentage of egg hatching at 25 degC at 100 umol/L on day 7 (SDW control = 12.63 +/- 3.84%); summary of the method: as §1
Meloidogyne incognita [18] = assay: Nematicidal activity against Meloidogyne incognita (root-knot nematode) assessed as cumulative percentage of egg hatching at 25 degC at 100 umol/L on day 21 (SDW control = 44.87 +/- 3.93%); summary of the method: as §1

Compound	Activity (Meloidogyne incognita [1])	Activity (Meloidogyne incognita [2])	Activity (Meloidogyne incognita [3])	Activity (Meloidogyne incognita [4])	mortality at 1000 µM (Meloidogyne incognita [5])	Activity (Meloidogyne incognita [6])	Activity (Meloidogyne incognita [7])	mortality at 2000 µM (Meloidogyne incognita [8])	mortality at 100 µM (Meloidogyne incognita [9])	Activity (Meloidogyne incognita [10])	mortality at 1000 µM (Meloidogyne incognita [11])	mortality at 2000 µM (Meloidogyne incognita [12])	Activity (Meloidogyne incognita [13])	Activity (Meloidogyne incognita [14])	Activity (Meloidogyne incognita [15])	mortality at 100 µM (Meloidogyne incognita [16])	Activity (Meloidogyne incognita [17])	Activity (Meloidogyne incognita [18])
CCCC(=O)O [BUTYRIC ACID]	4.47%	13.9%	8.17%	21.47%	2.34%	7.87%	17.17%	3.23%	2.55%	14.13%	3.34%	3.28%	1.6%	2%	0.67%	2.91%	6.7%	20.37%
CCCCCC(=O)O [HEXANOATE]	6.4%	9.57%	14.4%	21.2%	2.29%	7.67%	16.67%	2.02%	0.39%	19.67%	1.09%	4.44%	0.87%	2.77%	0.8%	1.5%	2.97%	15.97%
CCCCCCCC(=O)O [OCTANOIC ACID]	–	23.63%	13.07%	21%	1.08%	9.03%	16.87%	49.9%	1.65%	15.07%	65.6%	56.4%	2.3%	2.6%	0.73%	40.5%	8.6%	30.93%
CCCCC/C=C\C/C=C\CCCCCCCC(=O)O [LINOLEIC ACID]	2.3%	29.8%	5.87%	29.47%	3.3%	6.6%	20.43%	3.41%	3.12%	11.33%	4.72%	5.1%	0.33%	0.13%	0.33%	3.72%	6.17%	37.97%

From ChEMBL document CHEMBL3045708, “Potential antagonistic effects of nine natural fatty acids against Meloidogyne incognita” (2012)
